ChEMBL document CHEMBL4020839, “Class I HDAC Inhibitors Display Different Antitumor Mechanism in Leukemia and Prostatic Cancer Cells Depending on Their p53 Status” (J Med Chem, 2018)
Calls of active or inactive are those of the source. No cut-off for these calls is given here.

Columns and labels:
[1] = molecular target: T1, Protein deacetylase HDAC6 (Homo sapiens, UniProt Q9UBN7); assay: Inhibition of HDAC6 (unknown origin) using Boc-Lys(acetyl)-AMC as substrate preincubated for 1 hr followed by substrate addition measured after 2 hrs by fluorescence assay
T1 sequence (Q9UBN7 whole entry): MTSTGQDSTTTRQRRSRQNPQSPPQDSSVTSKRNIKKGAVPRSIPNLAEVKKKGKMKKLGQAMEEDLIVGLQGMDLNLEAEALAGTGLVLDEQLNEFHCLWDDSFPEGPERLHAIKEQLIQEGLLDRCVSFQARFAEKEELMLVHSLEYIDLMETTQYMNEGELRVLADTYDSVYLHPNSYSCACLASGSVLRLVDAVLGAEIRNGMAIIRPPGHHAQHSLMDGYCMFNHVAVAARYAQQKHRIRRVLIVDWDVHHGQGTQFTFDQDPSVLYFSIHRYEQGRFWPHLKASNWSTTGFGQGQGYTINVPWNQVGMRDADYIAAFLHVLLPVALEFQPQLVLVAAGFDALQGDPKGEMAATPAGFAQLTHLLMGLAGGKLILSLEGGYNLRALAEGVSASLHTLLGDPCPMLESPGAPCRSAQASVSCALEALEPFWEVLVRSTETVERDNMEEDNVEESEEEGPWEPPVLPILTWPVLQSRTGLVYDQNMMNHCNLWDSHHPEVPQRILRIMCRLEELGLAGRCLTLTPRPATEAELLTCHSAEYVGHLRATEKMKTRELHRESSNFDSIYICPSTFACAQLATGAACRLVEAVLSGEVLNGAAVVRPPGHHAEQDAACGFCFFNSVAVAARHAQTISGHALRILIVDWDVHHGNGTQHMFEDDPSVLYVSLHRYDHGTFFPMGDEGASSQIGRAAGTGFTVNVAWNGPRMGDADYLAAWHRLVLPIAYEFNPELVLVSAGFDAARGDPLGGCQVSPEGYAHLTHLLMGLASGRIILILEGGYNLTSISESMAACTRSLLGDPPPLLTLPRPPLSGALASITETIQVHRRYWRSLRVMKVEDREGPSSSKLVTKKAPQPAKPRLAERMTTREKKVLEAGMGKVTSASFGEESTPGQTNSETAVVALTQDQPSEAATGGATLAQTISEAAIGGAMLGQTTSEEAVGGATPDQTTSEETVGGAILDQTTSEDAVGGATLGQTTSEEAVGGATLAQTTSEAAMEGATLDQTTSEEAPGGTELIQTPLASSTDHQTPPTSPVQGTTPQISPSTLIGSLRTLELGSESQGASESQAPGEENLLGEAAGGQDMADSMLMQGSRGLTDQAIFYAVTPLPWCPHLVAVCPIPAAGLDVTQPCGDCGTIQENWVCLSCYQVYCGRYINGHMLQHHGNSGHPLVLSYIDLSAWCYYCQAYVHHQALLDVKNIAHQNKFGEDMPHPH
How it was run: (§1)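 Recombinant HDAC incubated with serial compound dilutions at 30 °C for 1 h. Reaction run 2 h at 30 °C, stopped with developer containing trypsin and TSA. Fluorescence read after 30 min at 360/460 nm. Inhibition relative to control wells; IC50 from variable-slope fit.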

[2] = molecular target: T2, Histone deacetylase 3/Nuclear receptor corepressor 2 (HDAC3/NCoR2) (Homo sapiens, UniProt O15379); assay: Inhibition of full length recombinant human C-terminal His-tagged HDAC3/N-terminal GST-tagged NCOR2 co-expressed in baculovirus expression system using Boc-Lys(acetyl)-AMC as substrate preincubated for 1 hr followed by substrate addition measured after 2 hrs by fluorescence assay; how it was run: as §1
T2 sequence (O15379 whole entry): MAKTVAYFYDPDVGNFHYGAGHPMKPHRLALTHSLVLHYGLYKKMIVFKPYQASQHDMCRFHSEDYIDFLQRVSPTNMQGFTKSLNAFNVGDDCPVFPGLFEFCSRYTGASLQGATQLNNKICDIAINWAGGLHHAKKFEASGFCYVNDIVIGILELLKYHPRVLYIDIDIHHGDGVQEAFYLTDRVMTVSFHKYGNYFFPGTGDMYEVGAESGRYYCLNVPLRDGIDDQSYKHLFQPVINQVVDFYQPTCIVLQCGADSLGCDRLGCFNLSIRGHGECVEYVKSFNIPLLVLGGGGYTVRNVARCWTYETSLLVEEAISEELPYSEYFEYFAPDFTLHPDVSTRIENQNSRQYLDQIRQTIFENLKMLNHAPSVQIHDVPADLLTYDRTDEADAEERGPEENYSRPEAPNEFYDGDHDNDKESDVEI
T2 sequence (Q9Y618 whole entry, further chain): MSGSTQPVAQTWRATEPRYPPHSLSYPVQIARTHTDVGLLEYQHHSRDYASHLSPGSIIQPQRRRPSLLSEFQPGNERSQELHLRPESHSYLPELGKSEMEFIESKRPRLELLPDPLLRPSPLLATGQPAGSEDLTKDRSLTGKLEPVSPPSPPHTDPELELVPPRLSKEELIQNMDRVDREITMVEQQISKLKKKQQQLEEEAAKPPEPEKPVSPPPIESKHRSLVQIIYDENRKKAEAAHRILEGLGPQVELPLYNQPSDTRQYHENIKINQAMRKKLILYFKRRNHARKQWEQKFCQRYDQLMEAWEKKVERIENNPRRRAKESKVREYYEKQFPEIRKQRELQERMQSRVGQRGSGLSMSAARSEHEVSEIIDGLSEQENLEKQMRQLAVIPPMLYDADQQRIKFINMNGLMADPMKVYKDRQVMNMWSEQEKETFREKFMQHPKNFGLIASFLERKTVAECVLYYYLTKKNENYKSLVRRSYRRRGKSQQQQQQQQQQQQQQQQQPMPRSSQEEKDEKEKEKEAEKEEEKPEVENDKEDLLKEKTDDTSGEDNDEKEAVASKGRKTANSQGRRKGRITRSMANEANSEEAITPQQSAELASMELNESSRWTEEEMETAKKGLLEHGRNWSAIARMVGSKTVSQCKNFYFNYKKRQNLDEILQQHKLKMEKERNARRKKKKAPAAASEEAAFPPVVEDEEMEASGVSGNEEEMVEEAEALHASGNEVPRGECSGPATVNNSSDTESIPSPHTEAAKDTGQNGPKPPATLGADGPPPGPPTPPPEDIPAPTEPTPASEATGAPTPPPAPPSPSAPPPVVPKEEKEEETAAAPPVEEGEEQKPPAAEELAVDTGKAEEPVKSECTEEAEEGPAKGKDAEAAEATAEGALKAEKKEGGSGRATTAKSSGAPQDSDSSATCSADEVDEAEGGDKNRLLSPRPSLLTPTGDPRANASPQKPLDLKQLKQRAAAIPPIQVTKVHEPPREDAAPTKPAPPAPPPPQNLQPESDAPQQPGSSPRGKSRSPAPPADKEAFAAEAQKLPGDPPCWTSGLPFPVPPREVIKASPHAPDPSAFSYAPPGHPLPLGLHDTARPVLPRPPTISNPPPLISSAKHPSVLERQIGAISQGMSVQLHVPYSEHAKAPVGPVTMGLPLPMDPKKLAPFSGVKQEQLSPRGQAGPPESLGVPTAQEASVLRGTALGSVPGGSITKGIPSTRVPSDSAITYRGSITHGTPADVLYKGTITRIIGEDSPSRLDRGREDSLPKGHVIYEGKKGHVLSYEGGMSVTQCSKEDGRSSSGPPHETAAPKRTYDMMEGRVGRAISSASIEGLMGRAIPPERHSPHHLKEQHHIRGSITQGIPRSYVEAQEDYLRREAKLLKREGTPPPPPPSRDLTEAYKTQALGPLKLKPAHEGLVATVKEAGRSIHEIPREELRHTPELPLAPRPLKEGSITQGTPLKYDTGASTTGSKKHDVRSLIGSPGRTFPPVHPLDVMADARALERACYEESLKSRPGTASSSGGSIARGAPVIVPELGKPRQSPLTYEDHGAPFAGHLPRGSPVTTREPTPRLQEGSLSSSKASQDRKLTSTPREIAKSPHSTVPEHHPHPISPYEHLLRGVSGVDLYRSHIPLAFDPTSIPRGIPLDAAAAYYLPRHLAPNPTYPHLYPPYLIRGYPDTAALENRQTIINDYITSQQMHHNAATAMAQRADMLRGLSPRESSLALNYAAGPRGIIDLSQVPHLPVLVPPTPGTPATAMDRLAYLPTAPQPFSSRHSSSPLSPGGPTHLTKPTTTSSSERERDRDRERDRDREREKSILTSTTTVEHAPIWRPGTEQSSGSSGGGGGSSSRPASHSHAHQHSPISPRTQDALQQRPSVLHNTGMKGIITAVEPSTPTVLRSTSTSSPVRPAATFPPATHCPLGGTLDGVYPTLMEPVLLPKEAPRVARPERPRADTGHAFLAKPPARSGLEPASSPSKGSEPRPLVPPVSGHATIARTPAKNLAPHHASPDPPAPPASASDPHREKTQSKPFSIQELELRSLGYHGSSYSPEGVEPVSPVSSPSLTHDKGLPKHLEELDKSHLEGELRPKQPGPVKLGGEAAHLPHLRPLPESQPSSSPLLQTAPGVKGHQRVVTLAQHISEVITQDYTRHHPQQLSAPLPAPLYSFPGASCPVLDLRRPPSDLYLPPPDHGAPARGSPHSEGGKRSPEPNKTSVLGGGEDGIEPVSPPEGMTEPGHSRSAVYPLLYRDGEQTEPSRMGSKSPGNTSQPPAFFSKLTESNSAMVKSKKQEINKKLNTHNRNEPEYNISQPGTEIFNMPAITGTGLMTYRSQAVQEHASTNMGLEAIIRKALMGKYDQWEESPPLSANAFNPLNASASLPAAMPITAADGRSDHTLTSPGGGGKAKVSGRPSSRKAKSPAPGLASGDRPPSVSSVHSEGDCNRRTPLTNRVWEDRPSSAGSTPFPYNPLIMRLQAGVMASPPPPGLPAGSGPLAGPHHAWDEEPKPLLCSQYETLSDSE

[3] = molecular target: T3, Histone deacetylase 2 (Homo sapiens, UniProt Q92769); assay: Inhibition of full length recombinant human C-terminal FLAG/His-tagged HDAC2 expressed in baculovirus expression system using Boc-Lys(acetyl)-AMC as substrate preincubated for 1 hr followed by substrate addition measured after 2 hrs by fluorescence assay; how it was run: as §1
T3 sequence (Q92769 whole entry): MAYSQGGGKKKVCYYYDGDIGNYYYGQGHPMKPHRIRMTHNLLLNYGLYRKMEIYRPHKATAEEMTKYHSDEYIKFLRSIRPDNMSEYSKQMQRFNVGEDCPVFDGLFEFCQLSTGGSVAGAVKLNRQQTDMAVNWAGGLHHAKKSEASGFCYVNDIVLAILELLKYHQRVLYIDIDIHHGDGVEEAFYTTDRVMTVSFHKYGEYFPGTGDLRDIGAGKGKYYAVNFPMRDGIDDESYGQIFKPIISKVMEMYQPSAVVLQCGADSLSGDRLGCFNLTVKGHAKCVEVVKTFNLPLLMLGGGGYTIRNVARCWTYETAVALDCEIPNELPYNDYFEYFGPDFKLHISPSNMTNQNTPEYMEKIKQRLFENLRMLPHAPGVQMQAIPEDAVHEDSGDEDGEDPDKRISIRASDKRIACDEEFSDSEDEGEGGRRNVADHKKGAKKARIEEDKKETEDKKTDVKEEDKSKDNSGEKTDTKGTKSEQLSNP

[4] = molecular target: T4, Histone deacetylase 1 (Homo sapiens, UniProt Q13547); assay: Inhibition of full length recombinant human C-terminal FLAG/His-tagged HDAC1 expressed in baculovirus expression system using Boc-Lys(acetyl)-AMC as substrate preincubated for 1 hr followed by substrate addition measured after 2 hrs by fluorescence assay; how it was run: as §1
T4 sequence (Q13547 whole entry): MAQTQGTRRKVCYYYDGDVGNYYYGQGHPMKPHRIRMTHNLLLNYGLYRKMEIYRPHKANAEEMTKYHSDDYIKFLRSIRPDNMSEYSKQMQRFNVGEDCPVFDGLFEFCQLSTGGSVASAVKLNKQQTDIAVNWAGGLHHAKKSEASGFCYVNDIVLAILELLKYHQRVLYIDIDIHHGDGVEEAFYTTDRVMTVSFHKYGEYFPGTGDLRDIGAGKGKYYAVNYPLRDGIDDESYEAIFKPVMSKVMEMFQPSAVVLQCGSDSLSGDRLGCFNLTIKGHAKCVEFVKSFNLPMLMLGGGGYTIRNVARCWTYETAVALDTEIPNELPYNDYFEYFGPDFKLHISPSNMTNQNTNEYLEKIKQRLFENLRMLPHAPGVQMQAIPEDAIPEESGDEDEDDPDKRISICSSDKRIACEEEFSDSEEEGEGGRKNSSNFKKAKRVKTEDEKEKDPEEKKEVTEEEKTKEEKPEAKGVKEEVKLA

[5] = test system: MV4-11; assay: Antiproliferative activity against human MV4-11 cells after 48 hrs by CellTiter-Blue assay; format: functional, cell-based; conditions: MV4-11, 48 h
[6] = test system: MV4-11; assay: Downregulation of HDAC6 protein expression in human MV4-11 cells at 5 uM after 24 hrs by Western blot analysis; format: functional, cell-based
How it was run: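 MV4-11 cells treated 24 h at 0.25, 0.5, 1 and 2 μM, with 5 μM SAHA as reference. RIPA lysates normalized by BCA, run on 4–12% Bis-Tris gels, probed with primary antibodies at 1/1000 overnight at 4 °C. HDAC6 and acetylated histones/tubulin detected; actin as loading control. Representative of n = 2.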

[7] = molecular target: T4, Histone deacetylase 1; assay: Inhibition of full length recombinant human C-terminal FLAG/His-tagged HDAC1 expressed in baculovirus expression system using Boc-Lys(acetyl)-AMC as substrate preincubated for 15 mins followed by substrate addition measured after 2 hrs by fluorescence assay
How it was run: (§2)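 Recombinant HDAC1 was preincubated with serially diluted inhibitor at 30 °C for the stated time. Boc-Lys(acetyl)-AMC was then added and the reaction ran 2 h at 30 °C. It was stopped with a trypsin/trichostatin A developer, and fluorescence was read 30 min later (ex 360/em 460 nm). Inhibition was taken relative to control wells, and IC50 came from a variable-slope log(inhibitor)–normalized response fit.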

[8] = molecular target: T4, Histone deacetylase 1; assay: Inhibition of full length recombinant human C-terminal FLAG/His-tagged HDAC1 expressed in baculovirus expression system using Boc-Lys(acetyl)-AMC as substrate preincubated for 30 mins followed by substrate addition measured after 2 hrs by fluorescence assay
[9] = molecular target: T2, Histone deacetylase 3/Nuclear receptor corepressor 2 (HDAC3/NCoR2); assay: Inhibition of full length recombinant human C-terminal His-tagged HDAC3/N-terminal GST-tagged NCOR2 co-expressed in baculovirus expression system using Boc-Lys(acetyl)-AMC as substrate preincubated for 60 mins followed by substrate addition measured after 2 hrs by fluorescence assay
[10] = molecular target: T3, Histone deacetylase 2; assay: Inhibition of full length recombinant human C-terminal FLAG/His-tagged HDAC2 expressed in baculovirus expression system using Boc-Lys(acetyl)-AMC as substrate preincubated for 90 mins followed by substrate addition measured after 2 hrs by fluorescence assay
How it was run: (§3)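 Recombinant HDAC2 preincubated with serial compound dilutions at 30 °C for 15, 30, 60 or 90 min. Boc-Lys(acetyl)-AMC added and reaction run 2 h at 30 °C, then stopped with trypsin/TSA developer. Fluorescence read at 360/460 nm; IC50 from variable-slope fit of control-normalized inhibition.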

[11] = molecular target: T3, Histone deacetylase 2; assay: Inhibition of full length recombinant human C-terminal FLAG/His-tagged HDAC2 expressed in baculovirus expression system using Boc-Lys(acetyl)-AMC as substrate preincubated for 60 mins followed by substrate addition measured after 2 hrs by fluorescence assay; how it was run: as §3
[12] = molecular target: T2, Histone deacetylase 3/Nuclear receptor corepressor 2 (HDAC3/NCoR2); assay: Inhibition of full length recombinant human C-terminal His-tagged HDAC3/N-terminal GST-tagged NCOR2 co-expressed in baculovirus expression system using Boc-Lys(acetyl)-AMC as substrate preincubated for 90 mins followed by substrate addition measured after 2 hrs by fluorescence assay
[13] = molecular target: T2, Histone deacetylase 3/Nuclear receptor corepressor 2 (HDAC3/NCoR2); assay: Inhibition of full length recombinant human C-terminal His-tagged HDAC3/N-terminal GST-tagged NCOR2 co-expressed in baculovirus expression system using Boc-Lys(acetyl)-AMC as substrate preincubated for 15 mins followed by substrate addition measured after 2 hrs by fluorescence assay
[14] = molecular target: T3, Histone deacetylase 2; assay: Mixed-type inhibition of full length recombinant human C-terminal FLAG/His-tagged HDAC2 expressed in baculovirus expression system using Boc-Lys(acetyl)-AMC as substrate preincubated for 2 hrs followed by substrate addition measured after 2 hrs by Lineweaver-Burk plot analysis
How it was run: (§4)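 Recombinant human HDAC2 or HDAC3 incubated 2 h at 30 °C with inhibitor at several concentrations in HDAC buffer. Serially diluted Boc-Lys(acetyl)-AMC added for 2 h, then quenched with 5 mg/mL trypsin and 1 μM TSA. Fluorescence read at 360/460 nm. Vmax and Km from Michaelis–Menten fits, shown as Lineweaver–Burk plots.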

[15] = molecular target: T4, Histone deacetylase 1; assay: Inhibition of full length recombinant human C-terminal FLAG/His-tagged HDAC1 expressed in baculovirus expression system using Boc-Lys(acetyl)-AMC as substrate preincubated for 90 mins followed by substrate addition measured after 2 hrs by fluorescence assay; how it was run: as §2
[16] = molecular target: Histone deacetylase 3/Nuclear receptor corepressor 2 (HDAC3/NCoR2) (Homo sapiens) (UniProt O15379+Q9Y618); assay: Mixed-type inhibition of full length recombinant human C-terminal His-tagged HDAC3/N-terminal GST-tagged NCOR2 co-expressed in baculovirus expression system using Boc-Lys(acetyl)-AMC as substrate preincubated for 2 hrs followed by substrate addition measured after 2 hrs by Lineweaver-Burk plot analysis; how it was run: as §4
[17] = molecular target: T3, Histone deacetylase 2; assay: Inhibition of full length recombinant human C-terminal FLAG/His-tagged HDAC2 expressed in baculovirus expression system using Boc-Lys(acetyl)-AMC as substrate preincubated for 15 mins followed by substrate addition measured after 2 hrs by fluorescence assay; how it was run: as §3
[18] = molecular target: T3, Histone deacetylase 2; assay: Inhibition of full length recombinant human C-terminal FLAG/His-tagged HDAC2 expressed in baculovirus expression system using Boc-Lys(acetyl)-AMC as substrate preincubated for 30 mins followed by substrate addition measured after 2 hrs by fluorescence assay; how it was run: as §3
[19] = molecular target: T4, Histone deacetylase 1; assay: Inhibition of full length recombinant human C-terminal FLAG/His-tagged HDAC1 expressed in baculovirus expression system using Boc-Lys(acetyl)-AMC as substrate preincubated for 60 mins followed by substrate addition measured after 2 hrs by fluorescence assay; how it was run: as §2
[20] = molecular target: T2, Histone deacetylase 3/Nuclear receptor corepressor 2 (HDAC3/NCoR2); assay: Inhibition of full length recombinant human C-terminal His-tagged HDAC3/N-terminal GST-tagged NCOR2 co-expressed in baculovirus expression system using Boc-Lys(acetyl)-AMC as substrate preincubated for 30 mins followed by substrate addition measured after 2 hrs by fluorescence assay

Structure (SMILES)	IC50 [1] [nM]	IC50 [2] [nM]	IC50 [3] [nM]	IC50 [4] [nM]	other results
CCCNNC(=O)CCCCCNC(=O)[C@H](Cc1c[nH]c2ccccc12)NC(=O)c1ccc(OC)cc1	> 100000	12.4	209	80.2	
COc1ccc(C(=O)N[C@@H](Cc2c[nH]c3ccccc23)C(=O)NCc2ccc(C(=O)NNc3ccccc3)cc2)cc1	> 100000	> 5000	> 5000	> 5000	EC50 [5]: > 20000 nM
CCCNNC(=O)/C=C/c1ccc(OC[C@H](Cc2c[nH]c3ccccc23)NC(=O)c2ccc(OC)cc2)cc1	> 100000	2.82	283	28.9	EC50 [5]: 243 nM
O=C(CCCCCCC(=O)Nc1ccccc1)NO					Activity [6]: Active
CCCNNC(=O)CCCCCCNC(=O)[C@H](Cc1c[nH]c2ccccc12)NC(=O)c1ccc(OC)cc1	> 100000	5.2	191	91.6	
CCCNNC(=O)CCCCCCCNC(=O)[C@H](Cc1c[nH]c2ccccc12)NC(=O)c1ccc(OC)cc1	> 100000	12.1	199	52.8	
COc1ccc(C(=O)N[C@@H](Cc2c[nH]c3ccccc23)C(=O)NCc2ccc(C(=O)Nc3ccccc3N)cc2)cc1	> 100000				IC50 [7]: 99.9 nM; IC50 [8]: 64.9 nM; IC50 [9]: 184 nM; IC50 [10]: 121 nM; IC50 [11]: 169 nM; IC50 [12]: 135 nM; IC50 [13]: 939 nM; inhibition [14]: Active; IC50 [15]: 34.5 nM; inhibition [16]: Active; IC50 [17]: 348 nM; IC50 [18]: 252 nM; IC50 [19]: 49.8 nM; IC50 [20]: 433 nM
CCCCCNNC(=O)c1ccc(CNC(=O)[C@H](Cc2c[nH]c3ccccc23)NC(=O)c2ccc(OC)cc2)cc1	> 100000	10.9	332	29.8	

Further lines, with some results ahead:

IC50 [1] [nM]	IC50 [2] [nM]	IC50 [3] [nM]	IC50 [4] [nM]	Structure (SMILES)	other results
> 100000	16.5	193	53.7	CCCCNNC(=O)c1ccc(CNC(=O)[C@H](Cc2c[nH]c3ccccc23)NC(=O)c2ccc(OC)cc2)cc1	
> 100000	> 5000	> 5000	> 5000	COc1ccc(C(=O)N[C@@H](Cc2c[nH]c3ccccc23)C(=O)NCc2ccc(C(=O)NNC3CCCC3)cc2)cc1	EC50 [5]: > 20000 nM
> 100000		287	63.3	CCCNNC(=O)c1ccc(CNC(=O)[C@H](Cc2c[nH]c3ccccc23)NC(=O)c2ccc(OC)cc2)cc1	IC50 [7]: 91.2 nM; IC50 [10]: 194 nM; IC50 [11]: 260 nM; inhibition [14]: Active; IC50 [15]: 32.9 nM; inhibition [16]: Active; IC50 [17]: 424 nM; IC50 [18]: 367 nM; IC50 [19]: 50.1 nM
393	34.9	88.8	95.5	CCNNC(=O)c1ccc(CNC(=O)[C@H](Cc2c[nH]c3ccccc23)NC(=O)c2ccc(OC)cc2)cc1	
